The values below come from ChEMBL document CHEMBL1152738, “Synthesis and in vitro antitubercular activity of a series of quinoline derivatives” (2009).

Usually MIC stands for the lowest concentration that inhibits growth of the organism. A lower MIC goes with greater potency.

≈ marks a conversion by molar mass, not a printed value.

This test relates to Mycobacterium tuberculosis. The experiment in a line: Antitubercular activity against Mycobacterium tuberculosis H37Rv after 5 days by microplate alamar blue assay. Type of test: functional. The following applies: 120 h. In a few lines:
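M. tuberculosis H37Rv (ATCC 27294, rifampin- and isoniazid-susceptible) tested by MABA. Compounds serially diluted directly in Middlebrook 7H9 broth in 96-well plates, which were sealed and incubated at 37 °C for 5 days. A fresh 1:1 Alamar Blue/10% Tween 80 mix was then added and plates were incubated 24 h more. MIC was the lowest concentration preventing the blue-to-pink colour change.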
`C=C[C@H]1CN2CC[C@H]1C[C@H]2[C@H](O)c1ccnc2ccc(OC)cc12` [QUININE] displayed an MIC of 100 µg/mL (≈ 308 µM).
`N#CCCNc1ccnc2cc(Cl)ccc12` returned a minimal inhibitory concentration (MIC) of over 100 µg/mL.
`COc1cc(NC(C)CCCN)c2ncccc2c1` (configuration not stated) [PRIMAQUINE] registered a minimum inhibitory concentration (MIC) of 50 µg/mL (≈ 193 µM).
On to `CCCCNc1ccnc2ccccc12`, for which the lowest concentration to inhibit growth (MIC) was 50 µg/mL (≈ 250 µM).
`OC(c1cc(C(F)(F)F)nc2c(C(F)(F)F)cccc12)C1CCCCN1` (configuration not stated) [MEFLOQUINE] returned a minimum inhibitory concentration (MIC) of 25 µg/mL (≈ 66.1 µM).
Compound `CCC(CO)Nc1ccnc2cc(Cl)ccc12` (racemic) came in with a minimum inhibitory concentration (MIC) of over 100 µg/mL.
As to `CC[C@@H](CO)Nc1ccnc2cc(Cl)ccc12`, the minimum inhibitory concentration (MIC) is over 100 µg/mL.
In turn, `NCCCCCCCCNc1ccnc2cc(Cl)ccc12` gave an MIC of 6.25 µg/mL (≈ 20.4 µM).
`NCCCCNc1ccnc2cc(Cl)ccc12`: the MIC was over 100 µg/mL.
Under `NCCNc1ccnc2cc(Cl)ccc12` stands over 100 µg/mL.
Consider `CCCCNc1ccnc2cc(Cl)ccc12`, for which it took 12.5 µg/mL (≈ 53.3 µM) to inhibit growth (MIC).
For the compound `CCCCNCCNc1ccnc2cc(Cl)ccc12`, the minimal inhibitory concentration (MIC) was over 100 µg/mL.
`OCCCNc1ccnc2cc(Cl)ccc12` had an MIC of over 100 µg/mL.
Under `[N-]=[N+]=Nc1ccnc2cc(Cl)ccc12` stands over 100 µg/mL.
Under `CC[C@H](CO)Nc1ccnc2cc(Cl)ccc12` stands over 100 µg/mL.
`ClCCNc1ccnc2cc(Cl)ccc12` displayed an MIC of 12.5 µg/mL (≈ 51.8 µM).
In the case of `Nc1ccnc2ccccc12` [QUINOLIN-4-AMINE], the minimum inhibitory concentration (MIC) was over 100 µg/mL.
The compound `OCCNCCNc1ccnc2cc(Cl)ccc12` returned an MIC of over 100 µg/mL.
In the case of `CCN(CC)Cc1cc(Nc2ccnc3cc(Cl)ccc23)ccc1O.Cl` it was 100 µg/mL; in that of `ClCCCNc1ccnc2cc(Cl)ccc12`, 50 µg/mL (≈ 196 µM); in that of `OCCNc1ccnc2ccccc12`, over 100 µg/mL.
In the case of `CCC(CCl)Nc1ccnc2cc(Cl)ccc12` (configuration not stated) it was 50 µg/mL (≈ 186 µM); in that of `NCCCCCCNc1ccnc2cc(Cl)ccc12`, 25 µg/mL (≈ 90 µM); in that of `OCCNc1ccnc2cc(Cl)ccc12`, over 100 µg/mL.
Take `CC(C)NCCNc1ccnc2cc(Cl)ccc12`: the minimum inhibitory concentration (MIC) was over 100 µg/mL.
As to `NCCCCCCCCCCNc1ccnc2cc(Cl)ccc12`, the minimal inhibitory concentration (MIC) came out at 3.12 µg/mL (≈ 9.34 µM).
Consider `ClCCNc1ccnc2ccccc12`, for which the minimal inhibitory concentration (MIC) was over 100 µg/mL.
`CNc1ccnc2cc(Cl)ccc12` yielded an MIC of 100 µg/mL (≈ 519 µM).
`Clc1ccc2c(NCCNCc3ccccc3)ccnc2c1` showed an MIC of 50 µg/mL (≈ 160 µM).
Take `[N-]=[N+]=NCCNc1ccnc2cc(Cl)ccc12`: the MIC came to 50 µg/mL (≈ 202 µM).
Take `Nc1ccnc2cc(Cl)ccc12`: the MIC was over 100 µg/mL.
`CCCNCCNc1ccnc2cc(Cl)ccc12` had a minimum inhibitory concentration (MIC) of 100 µg/mL (≈ 379 µM).
In the case of `NCCCNc1ccnc2cc(Cl)ccc12` it was over 100 µg/mL; in that of `Clc1ccc2c(NCCNC3CCCCC3)ccnc2c1`, 100 µg/mL (≈ 329 µM).
On to `CCCNc1ccnc2cc(Cl)ccc12`, for which the MIC came to 50 µg/mL (≈ 227 µM).
`CNCCNc1ccnc2cc(Cl)ccc12` registered an MIC of over 100 µg/mL.
Regarding `CC(C)Nc1ccnc2cc(Cl)ccc12`, the minimal inhibitory concentration (MIC) amounted to 50 µg/mL (≈ 227 µM).
